Laboratory results: ChEMBL document CHEMBL2086239, “Synthesis and biological evaluation of combretastatin-amidobenzothiazole conjugates as potential anticancer agents” (Eur J Med Chem, 2012)
Active and inactive are the calls of the source. No cut-off for these calls is given here.

Tests used:
SK-MEL-5 = assay: Growth inhibition of human SK-MEL-5 cells after 48 hrs by SRB assay; format: functional; details: SK-MEL-5, 48 h
In short: (§1)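 NCI 60-cell-line panel, five-dose testing after preliminary screen; sulforhodamine B protein assay in DMEM with 10% FBS, 37 °C, 5% CO2, 100% humidity. Cells seeded and incubated 24 h before compound addition, then exposed 48 h. Absorbance read at 560 nm; growth percentage relative to control wells; GI50 taken as concentration giving 50% growth inhibition.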

U-251 = assay: Growth inhibition of human U251cells after 48 hrs by SRB assay; format: functional; details: U-251, 48 h; in short: as §1
SF-268 = assay: Growth inhibition of human SF268 cells after 48 hrs by SRB assay; format: functional; details: SF-268, 48 h
In short: (§2)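 NCI 60-cell-line screen: after preliminary screening, tested at five dose concentrations on 59 human tumour lines covering leukemia, lung, colon, CNS, melanoma, ovarian, renal, prostate and breast.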

SF-539 = assay: Growth inhibition of human SF539 cells after 48 hrs by SRB assay; format: functional; details: SF-539, 48 h; in short: as §1
NCI-H522 = assay: Growth inhibition of human NCI-H522 cells after 48 hrs by SRB assay; format: functional; details: NCI-H522, 48 h; in short: as §2
OVCAR-3 = assay: Growth inhibition of human OVCAR3 cells after 48 hrs by SRB assay; format: functional; details: OVCAR-3, 48 h; in short: as §2
LOX IMVI = assay: Growth inhibition of human LOXIMVI cells after 48 hrs by SRB assay; format: functional; in short: as §2
UACC-257 = assay: Growth inhibition of human UACC257 cells after 48 hrs by SRB assay; format: functional; in short: as §1
COLO 205 [1] = assay: Cytotoxicity against human COLO205 cells after 48 hrs assessed as inhibition of cell growth at 10 uM after 48 hrs by SRB assay relative to control; format: functional; details: COLO 205, 48 h, read-out: GI
In short: (§3)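 SRB protein assay in DMEM with 10% FBS at 37 °C, 5% CO2, 100% relative humidity. Cells seeded in 96-well plates, incubated 24 h, then exposed to drug at 10 µM for 48 h and processed per standard protocol. Absorbance read at 560 nm; growth percentage calculated for test wells relative to control wells.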

HCT-15 = assay: Growth inhibition of human HCT15 cells after 48 hrs by SRB assay; format: functional; details: HCT-15, 48 h; in short: as §2
RPMI-8226 = assay: Growth inhibition of human RPMI8226 cells after 48 hrs by SRB assay; format: functional; details: RPMI-8226, 48 h; in short: as §2
UACC-62 = assay: Growth inhibition of human UACC62 cells after 48 hrs by SRB assay; format: functional; details: UACC-62, 48 h; in short: as §1
MDA-MB-435 = assay: Growth inhibition of human MDA-MB-435 cells after 48 hrs by SRB assay; format: functional; details: MDA-MB-435, 48 h; in short: as §2
IGROV-1 = assay: Growth inhibition of human IGROV1 cells after 48 hrs by SRB assay; format: functional; details: IGROV-1, 48 h; in short: as §2
CAKI-1 = assay: Growth inhibition of human Caki1 cells after 48 hrs by SRB assay; format: functional; details: CAKI-1, 48 h; in short: as §2
MCF7 [2] = assay: Cell cycle arrest in human MCF7 cells assessed as accumulation at G2/M phase at 4 uM after 24 hrs by FACS analysis (reference value: 34.88%); format: functional
THP-1 = assay: Cytotoxicity against human THP1 cells after 48 hrs assessed as inhibition of cell growth at 10 uM after 48 hrs by SRB assay relative to control; format: functional; details: for inhibition of growth at 10 µM: THP-1, 48 h, read-out: GI; in short: as §3
HEp-2 = assay: Cytotoxicity against human Hep2 cells after 48 hrs assessed as inhibition of cell growth at 10 uM after 48 hrs by SRB assay relative to control; format: functional; details: for inhibition of growth at 10 µM: HEp-2, 48 h, read-out: GI; in short: as §3
K562 = assay: Growth inhibition of human K562 cells after 48 hrs by SRB assay; format: functional; details: K562, 48 h; in short: as §2
RXF 393 = assay: Growth inhibition of human RXF393 cells after 48 hrs by SRB assay; format: functional; details: RXF 393, 48 h; in short: as §2
COLO 205 [3] = assay: Growth inhibition of human COLO205 cells after 48 hrs by SRB assay; format: functional; details: COLO 205, 48 h; in short: as §2
UO-31 = assay: Growth inhibition of human UO31 cells after 48 hrs by SRB assay; format: functional; details: UO-31, 48 h; in short: as §1
SNB-19 = assay: Growth inhibition of human SNB19 cells after 48 hrs by SRB assay; format: functional; in short: as §1
NCI-H460 = assay: Growth inhibition of human NCI-H460 cells after 48 hrs by SRB assay; format: functional; details: NCI-H460, 48 h; in short: as §2
ACHN = assay: Growth inhibition of human ACHN cells after 48 hrs by SRB assay; format: functional; in short: as §2
MCF7 [4] = assay: Cytotoxicity against human MCF7 cells at 4 uM after 24 hrs by MTT assay; format: functional, cell-based
In short: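 MCF-7 cells grown in DMEM with 10% fetal calf serum, penicillin and streptomycin at 37 °C, 5% CO2. Seeded at 10,000 cells/well, incubated overnight, then treated 24 h at 4 µM. Medium replaced with fresh medium plus MTT dye, incubated 2 h at 37 °C. Absorbance read at 570 nm; O.D. taken as viability versus untreated control.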

[5] = Inhibition of tubulin polymerization after 30 mins to 1 hr by spectrophotometry
In short: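 This was a kit-based tubulin polymerization assay. Kit tubulin in G-PEM buffer was incubated with compounds, and polymerization was followed as optical density at 340 nm for 30 min to 1 h. Inhibition was read as a decrease in OD. Nocodazole and paclitaxel were run as reference destabilizer and stabilizer.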

[6] = biological target: Mitogen-activated protein kinase; ERK1/ERK2 (Homo sapiens) (UniProt P27361+P28482); assay: Inhibition of nuclear translocation of phosphorylated ERK1/2 in human MCF7 cells at 4 uM after 24 hrs by immunofluorescence assay; format: cell-based
Mitogen-activated protein kinase; ERK1/ERK2 (Homo sapiens), sequence (P27361 whole entry, looked up): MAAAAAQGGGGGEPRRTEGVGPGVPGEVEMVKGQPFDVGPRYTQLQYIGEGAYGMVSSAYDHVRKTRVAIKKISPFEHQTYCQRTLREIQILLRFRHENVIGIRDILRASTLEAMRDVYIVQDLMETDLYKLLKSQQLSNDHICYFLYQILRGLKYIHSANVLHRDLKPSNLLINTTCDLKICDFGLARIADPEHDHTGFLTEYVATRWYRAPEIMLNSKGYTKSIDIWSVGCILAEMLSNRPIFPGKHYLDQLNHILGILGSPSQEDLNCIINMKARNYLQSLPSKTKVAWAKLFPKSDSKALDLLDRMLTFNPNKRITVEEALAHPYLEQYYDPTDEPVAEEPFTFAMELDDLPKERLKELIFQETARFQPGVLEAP
Mitogen-activated protein kinase; ERK1/ERK2 (Homo sapiens), sequence (P28482 whole entry, looked up): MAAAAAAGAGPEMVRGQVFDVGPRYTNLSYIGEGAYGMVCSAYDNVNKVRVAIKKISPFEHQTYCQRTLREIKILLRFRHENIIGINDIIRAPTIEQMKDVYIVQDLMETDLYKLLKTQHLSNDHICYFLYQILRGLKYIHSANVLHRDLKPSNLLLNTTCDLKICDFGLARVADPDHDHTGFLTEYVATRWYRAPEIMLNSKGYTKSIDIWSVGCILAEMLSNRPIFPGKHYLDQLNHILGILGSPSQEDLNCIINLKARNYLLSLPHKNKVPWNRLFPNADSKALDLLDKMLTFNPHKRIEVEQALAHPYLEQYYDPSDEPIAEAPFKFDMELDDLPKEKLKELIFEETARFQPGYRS
In short: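 MCF-7 cells (DMEM, 10% fetal calf serum, 37 °C, 5% CO2) were treated on cover slips for 24 h. They were fixed in 4% paraformaldehyde, permeabilised with 0.2% Triton X-100, held in methanol at 4 °C overnight and blocked with 1% BSA for 60 min. Anti-phospho-ERK antibody (1:100, 2 h RT) was followed by FITC anti-rabbit secondary for 1 h and a DAPI/PI mount. Subcellular pERK localisation was imaged by confocal microscopy.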

MCF7 [7] = assay: Inhibition of microtubule organization in human MCF7 cells at 4 uM after 24 hrs by immunofluorescence analysis; format: cell-based
In short: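 MCF-7 cells were grown in DMEM with 10% fetal calf serum and penicillin/streptomycin at 37 °C and 5% CO2. Cells on cover slips were treated for 24 h, then fixed in 4% paraformaldehyde for 20 min. They were permeabilised with 0.2% Triton X-100, held in methanol at 4 °C overnight and blocked with 1% BSA. Staining used anti-α-tubulin (1:100, 2 h RT), FITC secondary and a DAPI/PI mount, with confocal imaging.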

Compound	GI50 (SK-MEL-5)	GI50 (U-251)	GI50 (SF-268)	GI50 (SF-539)	GI50 (NCI-H522)	GI50 (OVCAR-3)	GI50 (LOX IMVI)	inhibition of growth at 10 µM (COLO 205 [1])	GI50 (HCT-15)	GI50 (RPMI-8226)	GI50 (UACC-62)	GI50 (MDA-MB-435)	GI50 (IGROV-1)	GI50 (CAKI-1)	Activity (MCF7 [2])	GI50 (K562)	GI50 (RXF 393)	GI50 (COLO 205 [3])	GI50 (UO-31)	GI50 (NCI-H460)	other results
COc1ccc2nc(NC(=O)COc3cc(/C=C\c4cc(OC)c(OC)c(OC)c4)ccc3OC)sc2c1	2.68 µM	4 µM	4.31 µM	2.84 µM	3.09 µM	2.17 µM	4.17 µM	56%	2.89 µM	5.43 µM	5.93 µM	1.16 µM	7 µM	3.2 µM	30.07%	3.6 µM	2.5 µM	3.89 µM	4.31 µM	3.73 µM	GI50 (UACC-257; UACC-257, 48 h): 63 µM; inhibition of growth at 10 µM (THP-1): 72%; inhibition of growth at 10 µM (HEp-2): 71%; GI50 (SNB-19; SNB-19, 48 h): 6.3 µM; GI50 (ACHN): 7.77 µM
COc1ccc(/C=C\c2cc(OC)c(OC)c(OC)c2)cc1OCC(=O)Nc1nc2ccc(F)cc2s1	1.76 µM	4.33 µM	7.23 µM	4.51 µM	2.92 µM	9.99 µM	3.23 µM	50%	8.19 µM	6.36 µM	4.05 µM	0.33 µM	4.17 µM	2.78 µM	42.08%	3.62 µM	6.29 µM	7.78 µM	2.56 µM	4.36 µM	GI50 (UACC-257; UACC-257, 48 h): 8.69 µM; inhibition of growth at 10 µM (THP-1): 54%; inhibition of growth at 10 µM (HEp-2): 64%; Activity (MCF7 [4]): Active; GI50 (SNB-19): inactive; GI50 (ACHN): 3.33 µM
COc1ccc(/C=C\c2cc(OC)c(OC)c(OC)c2)cc1O [COMBRETASTATIN A4]	0.003 µM	0.007 µM	0.006 µM	0.002 µM	0.001 µM	0.001 µM	0.003 µM	63%	0.003 µM	0.003 µM	0.005 µM	0.001 µM	0.015 µM	0.025 µM	61.23%	0.002 µM	0.002 µM	0.1 µM	0.019 µM	0.007 µM	GI50 (UACC-257; UACC-257, 48 h): 0.003 µM; inhibition of growth at 10 µM (THP-1): 87%; inhibition of growth at 10 µM (HEp-2): 64%; GI50 (SNB-19; SNB-19, 48 h): 0.003 µM; inhibition [5]: Active; GI50 (ACHN): 0.006 µM
COc1ccc(/C=C\c2cc(OC)c(OC)c(OC)c2)cc1OCC(=O)Nc1nc2ccc(OC(F)(F)F)cc2s1	3.26 µM	3.37 µM	6.01 µM	2.28 µM	3.16 µM	3.37 µM	4.77 µM	41%	3.23 µM	5.83 µM	5.11 µM	1.93 µM	5.64 µM	4.6 µM	33.45%	3.43 µM	2.65 µM	43.3 µM	4.37 µM	4.11 µM	GI50 (UACC-257): inactive; inhibition of growth at 10 µM (THP-1): 66%; inhibition of growth at 10 µM (HEp-2): 78%; GI50 (SNB-19; SNB-19, 48 h): 7.08 µM; GI50 (ACHN): 8.31 µM
COc1ccc(/C=C\c2cc(OC)c(OC)c(OC)c2)cc1OCC(=O)Nc1nc2ccc(C(F)(F)F)cc2s1	2.84 µM	3.67 µM	3.85 µM	2.66 µM	2.89 µM	2.11 µM	4.01 µM	25%	3.24 µM	5.48 µM	3.9 µM	1.84 µM	4.48 µM	3.1 µM	37.02%	3.3 µM	2.27 µM	17.1 µM	3.59 µM	3.55 µM	GI50 (UACC-257; UACC-257, 48 h): 40 µM; inhibition of growth at 10 µM (THP-1): 29%; inhibition of growth at 10 µM (HEp-2): 76%; GI50 (SNB-19; SNB-19, 48 h): 5.03 µM; GI50 (ACHN): 4.82 µM
COc1ccc(/C=C\c2cc(OC)c(OC)c(OC)c2)cc1OCC(=O)Nc1nc2ccccc2s1	0.036 µM	0.048 µM	0.18 µM	0.045 µM	0.079 µM	0.043 µM	0.067 µM	60%	0.048 µM	0.15 µM	0.063 µM	0.019 µM	0.21 µM	0.41 µM	46%	0.042 µM	0.05 µM	2.83 µM	0.58 µM	0.052 µM	inhibition [6]: Active; GI50 (UACC-257; UACC-257, 48 h): 11 µM; growth inhibition (GI) (THP-1): inactive; growth inhibition (GI) (HEp-2): inactive; Activity (MCF7 [4]): Active; inhibition (MCF7 [7]): Active; IC50 [5]: 5 µM; GI50 (ACHN): 0.093 µM
COc1ccc(/C=C\c2cc(OC)c(OC)c(OC)c2)cc1OCC(=O)Nc1ccc2nc(C)sc2c1	1.97 µM	3.59 µM	3.61 µM	2.56 µM	2.28 µM	6.32 µM	2.64 µM	17%	2.8 µM	1.98 µM	2.19 µM	2.13 µM	3.72 µM	2.19 µM	37.09%	2.19 µM	5.06 µM	4.4 µM	2.41 µM	3.36 µM	GI50 (UACC-257; UACC-257, 48 h): 1.73 µM; inhibition of growth at 10 µM (THP-1): 59%; inhibition of growth at 10 µM (HEp-2): 40%; GI50 (SNB-19; SNB-19, 48 h): 3.89 µM; GI50 (ACHN): 3.12 µM
